# Most compounds without a hit are left out; they make up all but 1.3% or so of the library.
# MEX-5 binding: C. elegans MEX-5 TCR-2 RNA binding activity; MEX-5/FITC-TCR2 RNA binding, fluorescence polarization; active compounds read low; activity score (negative = inhibition of binding), % at 10 µM; Q9XUB2; 0.38% of 300,000 active; AID 1832;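 active means inhibition past about -25% in most replicates, and total fluorescence under double the plate's negative control median, limit read from the data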
# T cell modulator: T cell immune modulators affecting CD8 T cell-vesicle binding; 0.068% of 330,000 active; 2C CD8+ T cell-vesicle binding, flow cytometry; active compounds read low; response (vesicle binding), % at 7 µM;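 active means response, share of CD8 T cells binding vesicles, and their 90th percentile fluorescence all below set limits, cut at about 80% in these data, passing the limit was not always enough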;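 further: values below 100% mean blocked vesicle binding to the CD8+ T cells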
#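 Assay system: 2C TCR transgenic mouse naive CD8+ T cells, MACS-purified | Read-out: CD8+ gate FL2 mean fluorescence as % of same-row positive control | Signal: High-throughput flow cytometry with anti-B7-1 and anti-CD8 staining | Timing: Binding step 1.5 h, 37 °C, antibody labelling 20 min, ice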
# EBV gp42 block: EBV gp42 inhibition | Fluorescence polarization binding assay, mP read-out | inhibition, % (tested at 21.74 µM) | 0.42% of 220,000 active; in the data active means inhibition above about 50%
# GRK2 inh: blocks RNA aptamer binding to human GRK2. 0.59% of 330,000 active. bead flow cytometry, FAM-aptamer displacement from GRK2. inhibition of aptamer binding, % at 10 µM;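 active means inhibition of aptamer binding above 40%, roughly 3 SD of noise, on plates passing a quality check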;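 further: median bead fluorescence of bound FAM aptamer so fluorescent compounds give negative values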
# Target sequence (P25098 whole entry, looked up): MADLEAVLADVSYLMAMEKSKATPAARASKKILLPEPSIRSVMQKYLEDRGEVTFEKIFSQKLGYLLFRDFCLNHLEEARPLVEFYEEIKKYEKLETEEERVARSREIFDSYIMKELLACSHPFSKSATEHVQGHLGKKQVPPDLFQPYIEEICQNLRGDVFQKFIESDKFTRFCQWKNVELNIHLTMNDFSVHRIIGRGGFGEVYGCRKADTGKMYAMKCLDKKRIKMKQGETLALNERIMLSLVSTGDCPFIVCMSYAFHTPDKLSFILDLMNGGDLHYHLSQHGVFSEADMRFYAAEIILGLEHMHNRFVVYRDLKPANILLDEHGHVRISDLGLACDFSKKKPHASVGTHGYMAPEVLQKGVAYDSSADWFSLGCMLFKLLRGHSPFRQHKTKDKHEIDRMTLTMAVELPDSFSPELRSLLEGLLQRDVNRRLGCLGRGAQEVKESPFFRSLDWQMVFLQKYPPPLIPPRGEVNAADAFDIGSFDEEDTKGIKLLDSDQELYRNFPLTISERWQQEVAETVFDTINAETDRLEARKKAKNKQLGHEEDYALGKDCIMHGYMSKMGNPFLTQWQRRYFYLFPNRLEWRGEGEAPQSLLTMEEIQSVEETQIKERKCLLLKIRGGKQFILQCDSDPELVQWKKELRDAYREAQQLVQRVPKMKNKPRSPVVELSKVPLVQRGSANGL
# Keap1 Nrf2 FP: Keap1-Nrf2 (human) interaction inhibition. Q14145. Keap1 Kelch-Nrf2 peptide fluorescence polarization, 1536-well. inhibition, % at 9.4 µM. 0.15% of 340,000 active. AID 504523; in the data active means inhibition above about 12%;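 further: human Keap1 Kelch domain with fluorescein labeled Nrf2 9mer peptide probe; higher means more block of Keap1 binding to Nrf2 peptide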
# LANA DNA inh: KSHV C-LANA DNA binding inhibition | MBP-C-LANA/FAM-LBS DNA binding, fluorescence polarization | 0.078% of 340,000 active | inhibition, % at 9 µM | AID 504423;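 active means highest replicate inhibition at or above 60% at 9 µM, even if other replicates fall short; inactive means all replicates below 60% inhibition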
# GRK2 inh confirm: human GRK2 inhibition confirmation, cherry pick 1. shares compounds with GRK2 inh. bead-bound GRK2, FAM-aptamer displacement, flow cytometry. aptamer displacement, % at 10 µM. 4% of 2,000 active. AID 504451;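 active means aptamer displacement above 40%, near three times the noise of non-fluorescent compounds, on plates passing quality checks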;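 further: negative values mostly reflect intrinsic compound fluorescence rather than true enhancement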
# Aptamer quench SP: aptamer fluorescence quenching in GRK2 counter-screen | shares compounds with GRK2 inh | Carboxyfluorescein RNA aptamer on beads, flow cytometry quenching; active compounds read low | fluorescence response (% of DMSO), % at 10 µM | 2,000 tested, under 10 active | AID 504580;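 active means compounds that quench the bead-bound fluorescent RNA probe, cutting fluorescence to under half of the solvent control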;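 further: counterscreen run without GRK2 so only probe quenching by compound is measured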
# GRK2 CP2: human GRK2 inhibition confirmation, cherry pick 2. shares compounds with GRK2 inh. bead-bound GRK2, FAM-aptamer displacement, flow cytometry. inhibition of aptamer binding, % at 10 µM. 360 tested, under 10 active. AID 504782;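 active means inhibition of aptamer binding above 40%, about triple the noise seen with nonglowing compounds, on plates passing quality control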;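 further: negative values mostly come from compounds that fluoresce themselves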
# FAM quench SP: aptamer fluorescence quenching in GRK2 counter-screen; shares compounds with GRK2 inh; carboxyfluorescein RNA aptamer beads, flow cytometry quenching; active compounds read low; fluorescence response vs DMSO, % at 10 µM; 360 tested, under 10 active;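 active means response vs DMSO under 50%, meaning signal dropped by over half, treated as fluorescence quencher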;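 further: labelled aptamer on streptavidin beads without GRK2 as a quench counter-screen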
# Hits are given with their value; - = inactive; . = no result shown.
SMILES,MEX-5 binding,T cell modulator,EBV gp42 block,GRK2 inh,Keap1 Nrf2 FP,LANA DNA inh,GRK2 inh confirm,Aptamer quench SP,others
COc1ccc(C(N)CCc2ccc(C)o2)cc1 (stereo unspecified),-,-,-,79.0,-,-,-,-,
O=C(CCCn1c(=O)oc2ccccc21)NNC(=O)COc1ccc(F)cc1,.,-,.,-,-,-,.,.,
O=C(Nc1ccc2c(c1)ncn2C1CCCCC1)c1ccco1,-,-,-,-,-,-,.,.,
Cc1c(NC(=O)c2ccc(S(=O)(=O)N(C)C)cc2)cccc1-n1cnnn1,.,-,.,94.0,-,-,-,-,
O=C(Cn1c(C(F)(F)F)nc2ccccc21)OCC(=O)c1c[nH]c2ccccc12,-,-,-,80,-,-,.,.,GRK2 CP2=-;FAM quench SP=-
COc1cc(C(=O)Nc2c(C(=O)O)[nH]c3ccc(C)cc23)cc(OC)c1OC,-,-,.,88.0,-,-,-,-,
COc1ccc(/C=C2\Oc3cc(OC(=O)N4CCOCC4)ccc3C2=O)cc1,-,-,-,-,-,-,.,.,
CCN(CC)CCN(CC)Cc1ccccc1Br,-,.,-,99,-,-,-,-,
O=S(=O)(Nc1nc2ccccc2nc1N1CCc2ccccc2C1)c1ccc(Cl)cc1,-,-,-,-,-,-,.,.,
CSCCNC(=O)c1cccc(Cl)c1,-,-,-,-,-,-,.,.,
O=C(O)c1ccc(CS(=O)(=O)c2cccc(C(F)(F)F)c2)o1,-,-,-,-,-,-,.,.,GRK2 CP2=-;FAM quench SP=-
COCCn1nnnc1C(c1cccc(OC)c1OC)N1CCN(C(=O)c2ccco2)CC1 (stereo unspecified),-,-,.,100.0,-,-,-,-,
COCCCNCCOCCOc1ccc(C)cc1Br,-,-,-,100.0,-,-,.,.,GRK2 CP2=-;FAM quench SP=-
CC(=O)NC(=S)Nc1ccc(NC(=S)NC(=O)/C=C/c2ccco2)cc1,-,-,-,-,-,-,.,.,
C=C(C)[C@H]1CC=C(C)C(=O)C1,.,-,.,-,-,-,.,.,
Cc1cc(C(=O)N2CCCC(C(=O)c3ccc4ccccc4c3)C2)n(C)n1 (stereo unspecified),-,-,-,-,-,-,.,.,
CN(CC(=O)Nc1ccc(N2CCOCC2)cc1)C(=O)CCNC(=O)c1ccccc1Cl,-,-,.,-,-,-,.,.,
CSc1ccccc1C(=O)Nc1cccc(C)c1,-,-,-,97.0,-,-,-,-,
CCOC(=O)c1c(C)n2c3c(cc(C)cc13)CCC2,-,-,-,86,-,-,-,-,
Cc1ccc(/C=C/C(=O)c2c(C)cc(C)[nH]c2=O)cc1,-,-,-,-,-,-,.,.,
CC12CCC(C(=O)n3c1nc1ccccc13)C2(C)C (stereo unspecified),-,-,-,-,-,-,-,-,
Cn1c(NCc2ccccc2Cl)nc2ccccc21,-,-,.,-,-,-,.,.,
COc1cc(/C=N/Nc2ccc(F)cc2F)cc(OC)c1OC,-,-,-,-,-,-,.,.,
O=C(O)C1CC(c2ccccc2)=NO1 (stereo unspecified),-,-,-,-,-,-,.,.,GRK2 CP2=-;FAM quench SP=-
Cc1cc(OCCCn2ccnc2)ccc1[N+](=O)[O-],-,-,.,-,-,-,.,.,
SMILES,MEX-5 binding,T cell modulator,EBV gp42 block,GRK2 inh,Keap1 Nrf2 FP,LANA DNA inh,GRK2 inh confirm,Aptamer quench SP,others
CC(C)CCn1c(=O)c2ccccc2n2c(=S)[nH]nc12,-,-,.,-,-,-,.,.,
COc1ccc(CN2CCNC(=O)C2CC(=O)NC2CCC2)c(OC)c1 (stereo unspecified),-,-,.,-,-,-,.,.,
O=C(NCc1cccs1)c1cc(-c2ccc(O)cc2)on1,-,-,-,79.0,-,-,-,-,
Cc1cc(C(=O)OCC(=O)Nc2cc(Cl)ccc2C)c(C)o1,.,-,.,-,-,-,.,.,
Cc1ccc(C(=O)OCC(=O)N(CC(C)C)c2c(N)n(Cc3ccccc3)c(=O)[nH]c2=O)cc1[N+](=O)[O-],-,-,.,-,-,-,.,.,
CN(CC(=O)Nc1ccc(F)c(F)c1F)C(=O)c1ccc(-n2cncn2)cc1,.,-,.,-,-,-,.,.,
O=C(O)C(c1ccccc1)N1CCCCC1 (stereo unspecified),-,-,-,-,-,-,.,.,
Cc1ccc(NS(=O)(=O)c2cc(-c3n[nH]c(=O)c4ccccc34)ccc2C)cc1,-,-,-,-,-,-,.,.,
C=CCn1cccc(C(=O)Nc2ccc(OC)c(OC)c2)c1=O,-,-,-,48.0,-,-,-,-,
Cc1cccc(C)c1NC(=O)CSc1nc(N2CCOCC2)nc(N2CCOCC2)n1,-,-,.,-,-,-,.,.,
COCCNC(=S)NNC(=O)c1ccco1,-,-,-,-,-,-,.,.,
CCN(CCO)Cc1csc2cccc(Br)c12,-,-,-,-,-,-,.,.,
O=C(NCc1ccc(F)cc1)C1CCCN(S(=O)(=O)c2ccc(-n3cnnn3)cc2)C1 (stereo unspecified),-,-,.,-,-,-,-,-,
COC(=O)C1CC(=O)N(c2ccc(C)cc2)C1 (stereo unspecified),-,-,-,94.0,-,-,-,-,
CC(C)Oc1ccc(S(=O)(=O)N2CCCCC2)cc1NC(=O)C1=COCCO1,-,-,.,-,.,.,.,.,
COc1ccc([C@H]2CC(=O)C=C(c3ccccc3Oc3ccccc3)C2)cc1,.,-,.,60.0,-,-,-,-,
Cc1ccc(S(=O)(=O)N2CCCC(C(=O)NC3CCCC3)C2)cc1Cl (stereo unspecified),-,-,.,-,-,-,.,.,
CCNC(=O)N1CCOCC1,-,-,-,45.0,-,-,-,-,
Cc1cc(OCC(=O)Nn2cnnc2)ccc1Br,-,-,-,71,-,-,-,-,
COc1ccc(-c2sc3cc(OC)c(OC)cc3c2C#CC2(O)CCCCC2)cc1,.,-,.,83,-,-,-,-,
Cc1ccc(C(CNS(=O)(=O)c2ccccc2)N2CCN(C)CC2)cc1 (stereo unspecified),-,-,.,-,-,-,.,.,GRK2 CP2=-;FAM quench SP=-
Cc1nn(-c2ccccc2)c(N2CCCC2)c1C=O,-,-,-,-,-,-,.,.,

# Screens as filed in PubChem BioAssay.
